This is an account of results in PubChem BioAssay AID588629 (Broad Institute, 2011).

Records with an inconclusive call do not appear. The source made the active and inactive calls.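 Rule for the calls: active = every test run called active, with signal falling and half-effect dose at or below the top valid dose; inconclusive = test runs give conflicting calls; inactive = all test runs inactive.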

The target in the first experiment is cAMP-dependent protein kinase catalytic subunit alpha (Homo sapiens) (UniProt P17612). Kind of experiment: inhibition of human PKA kinase activity – biochemical, Caliper mobility shift, dry powder samples, set 2, dose response (AID 588629). The following applies: Recombinant PKA, peptide phosphorylation. Summed up: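 System: recombinant His-tagged human PKA catalytic fragment, purified enzyme; also added: 3 µM Peptide 21, 12 µM ATP; timing: kinase reaction with compound, 1 h at room temperature; technique: Microfluidic electrophoresis, EDTA-stopped endpoint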
One may read the IC50 as the concentration needed to halve the response being measured. In the case of `COc1cc(/C=C2\SC(=NCc3ccccc3)NC2=O)ccc1O`, the IC50 was 2.9 µM.
The same measure, in the same setting: next, `O=C(Nc1ccccc1-c1nc2ccccc2[nH]c1=O)c1cc2ccccc2s1`: 6.73 µM.
Same read-out and setting: the figure for `COc1cc(/C=C2\SC(=Nc3ccccc3Cl)NC2=O)ccc1O` is 3.66 µM; for `O=C(Nc1ccccc1-c1nc2cc(Cl)c(Cl)cc2[nH]c1=O)c1cccs1` it is 4.88 µM.

The same experiment, now with this note: Recombinant PKA, peptide phosphorylation, at 10 µM (top of the series).
Turning to `COc1cc(/C=C2\SC(=Nc3cccc(F)c3)NC2=O)ccc1O`, the “% substrate conversion (lower = inhibition)” value is “inactive”.
`COc1cc(/C=C2\SC(=NC(C)(C)C)NC2=O)ccc1O`: the “% substrate conversion (lower = inhibition)” value is “inactive”.
Same read-out and setting: the entry for `COc1ccccc1N=C1NC(=O)/C(=C/c2cccc(F)c2)S1` is “inactive”.
Still for that read-out and setting: the entry for `COc1ccccc1N=C1NC(=O)/C(=C/c2ccc3c(c2)OC(F)(F)O3)S1` is “inactive”.
On the same count and under the same terms, the entry for `O=C(Nc1cc(Cl)ccc1-c1nc2ccccc2[nH]c1=O)c1cccs1` is “inactive”; for `O=C(Nc1ccc(F)cc1-c1nc2ccccc2[nH]c1=O)c1cccs1` it is “inactive”.
For the compound `COc1ccccc1N=C1NC(=O)/C(=C/c2cc(Cl)cc(Cl)c2O)S1`, the “% substrate conversion (lower = inhibition)” value is “inactive”.
On the same count and under the same terms, next, `COc1cc(/C=C2\SC(N)=NC2=O)ccc1O`: “inactive”.
Still for that read-out and setting: the entry for `COc1ccccc1N=C1NC(=O)/C(=C/c2ccc3c(c2)OCO3)S1` is “inactive”; for `Nc1ccccc1-c1nc2ccccc2[nH]c1=O` it is “inactive”.
The same measure, in the same setting: the entry for `O=C(Nc1ccccc1-c1nc2ccccc2[nH]c1=O)c1cccs1` is “inactive”; for `COc1ccccc1N=C1NC(=O)/C(=C/c2ccc(F)c(F)c2)S1` it is “inactive”; for `O=C(Nc1cc(F)ccc1-c1nc2ccccc2[nH]c1=O)c1cccs1` it is “inactive”.
Consider `COc1ccc(C(=O)Nc2ccccc2-c2nc3ccccc3[nH]c2=O)cc1`, for which the “% substrate conversion (lower = inhibition)” value was “inactive”.
On the same count and under the same terms, the entry for `O=C(Nc1ccccc1-c1nc2ccccc2[nH]c1=O)c1cccnc1` is “inactive”; for `O=C(Nc1ccc(Cl)cc1-c1nc2ccccc2[nH]c1=O)c1cccs1` it is “inactive”; for `COc1ccccc1N=C1NC(=O)/C(=C/c2ccc(Cl)cc2)S1` it is “inactive”.
Still for that read-out and setting: next, `COc1cc(/C=C2/SC(=Nc3ccc(O)cc3)NC2=O)ccc1O`: “inactive”.
Still for that read-out and setting: the entry for `O=C(Nc1ccccc1-c1nc2ccccc2[nH]c1=O)c1ccncc1` is “inactive”; for `COc1cc(/C=C2\SC(=Nc3ccncc3)NC2=O)ccc1O` it is “inactive”.
On to `COc1ccccc1N=C1NC(=O)/C(=C/c2ccc(OC)c(OC)c2)S1`, for which the “% substrate conversion (lower = inhibition)” value is “inactive”.
The same measure, in the same setting: next, `O=C(Nc1ccccc1-c1nc2ccccc2[nH]c1=O)c1cccc(F)c1`: “inactive”; `COc1ccccc1/C=C1\SC(=Nc2ccccc2OC)NC1=O`: “inactive”.
Still for that read-out and setting: the entry for `COc1cc(/C=C2\SC(=Nc3ccccc3F)NC2=O)ccc1O` is “inactive”; for `COc1cc(/C=C2\SC(=Nc3ccc(F)cc3)NC2=O)ccc1O` it is “inactive”; for `COc1ccccc1N=C1NC(=O)/C(=C/c2ccc(OC(F)(F)F)cc2)S1` it is “inactive”.
The same measure, in the same setting: the entry for `COc1ccccc1N=C1NC(=O)/C(=C/c2cc(C)on2)S1` is “inactive”; for `COc1ccccc1N=C1NC(=O)/C(=C/c2ccc3c(c2)OCCO3)S1` it is “inactive”; for `COc1ccccc1N=C1NC(=O)/C(=C/C2CCCCC2)S1` it is “inactive”.
`COc1cc(/C=C2\SC(=NC(C)C)NC2=O)ccc1O`: the “% substrate conversion (lower = inhibition)” value is “inactive”.
Turning to `COc1ccc(/C=C2\SC(=Nc3ccccc3OC)NC2=O)c(O)c1`, the “% substrate conversion (lower = inhibition)” value is “inactive”.
The same measure, in the same setting: the entry for `COc1cc(/C=C2\SC(=Nc3cccnc3)NC2=O)ccc1O` is “inactive”; for `COc1ccccc1N=C1NC(=O)/C(=C/c2cnn(C)c2)S1` it is “inactive”.
Same read-out and setting: next, `COc1ccccc1N=C1NC(=O)/C(=C/c2cccnc2)S1`: “inactive”; `COc1ccccc1N=C1NC(=O)/C(=C/c2ccc(F)cc2)S1`: “inactive”; `COc1ccccc1N=C1NC(=O)/C(=C/C(C)C)S1`: “inactive”.
Take `COc1cc(/C=C2\SC(=Nc3ccc(Cl)cc3)NC2=O)ccc1O`: the “% substrate conversion (lower = inhibition)” value was “inactive”.
On the same count and under the same terms, next, `COc1ccccc1N=C1NC(=O)/C(=C/c2ccc(C#N)cc2)S1`: “inactive”; `COc1ccccc1N=C1NC(=O)/C(=C/c2cccn2C)S1`: “inactive”; `COc1ccccc1Nc1nc(O)c(/C=c2/ccc3c(c2)C=CN=3)s1`: “inactive”.
On the same count and under the same terms, the entry for `COc1ccc(N=C2NC(=O)/C(=C/c3ccc(O)c(OC)c3)S2)cc1` is “inactive”.
In the case of `COc1ccccc1N=C1NC(=O)/C(=C/c2ccc(C(C)C)cc2)S1`, the “% substrate conversion (lower = inhibition)” value was “inactive”.
The same measure, in the same setting: the entry for `COc1ccccc1N=C1NC(=O)/C(=C/c2ccccn2)S1` is “inactive”; for `O=C(Nc1ccccc1-c1nc2ccccc2[nH]c1=O)C1CCCCC1` it is “inactive”.
Same read-out and setting: next, `CC(C)c1ccc(NC(=O)c2cccs2)c(-c2nc3ccccc3[nH]c2=O)c1`: “inactive”.
In the case of `COc1ccccc1N=C1NC(=O)/C(=C/c2ccc(O)cc2)S1`, the “% substrate conversion (lower = inhibition)” value was “inactive”.
On the same count and under the same terms, next, `COc1ccccc1N=C1NC(=O)/C(=C/c2ccncc2)S1`: “inactive”.
For `COc1ccc(-n2ncc3cnc(Nc4ccc(N5CCN(C)CC5)c(OC)c4)nc32)cc1`, the “% substrate conversion (lower = inhibition)” value is “inactive”.
Same read-out and setting: the entry for `COc1cc(/C=C2\SC(=Nc3ccccc3OC)NC2=O)ccc1F` is “inactive”; for `COc1cccc(/C=C2\SC(=Nc3ccccc3OC)NC2=O)c1` it is “inactive”; for `O=C(Nc1ccccc1-c1nc2cc(F)c(F)cc2[nH]c1=O)c1cccs1` it is “inactive”.
For `COc1ccccc1Nc1nc(O)c(/C=C2/C=c3ccccc3=N2)s1`, the “% substrate conversion (lower = inhibition)” value was “inactive”.
Still for that read-out and setting: next, `O=C(Nc1ccccc1-c1nc2ccccc2[nH]c1=O)c1ccc(F)cc1`: “inactive”; `COc1ccccc1N=C1NC(=O)/C(=C/c2ccccc2Cl)S1`: “inactive”; `O=C(Nc1ccccc1-c1nc2ccccc2[nH]c1=O)c1ccccn1`: “inactive”.
The same measure, in the same setting: next, `COc1ccccc1N=C1NC(=O)CS1`: “inactive”; `COc1ccccc1N=C1NC(=O)/C(=C/c2ccccc2)S1`: “inactive”.
Consider `O=C(Nc1ccc(OC(F)(F)F)cc1-c1nc2ccccc2[nH]c1=O)c1cccs1`, for which the “% substrate conversion (lower = inhibition)” value is “inactive”.
As to `COc1cc(/C=C2\SC(=Nc3ccccc3OC)NC2=O)ccc1O`, the “% substrate conversion (lower = inhibition)” value was “inactive”.
The same measure, in the same setting: next, `COc1ccccc1N=C1NC(=O)/C(=C/c2ccc(Cl)c(Cl)c2)S1`: “inactive”; `O=C1NC(=NCc2ccccc2)S/C1=C/c1ccc(O)cc1`: “inactive”.
Still for that read-out and setting: the entry for `COc1ccccc1N=C1NC(=O)/C(=C/c2nc(C)cs2)S1` is “inactive”; for `COc1ccccc1N=C1NC(=O)/C(=C/c2ccc(-c3cccnc3)cc2)S1` it is “inactive”; for `O=c1[nH]c2ccccc2nc1-c1ccccc1NCc1cccs1` it is “inactive”.
The same measure, in the same setting: the entry for `COc1ccccc1N=C1NC(=O)/C(=C/c2ccccc2F)S1` is “inactive”; for `COc1ccc(/C=C2\SC(=Nc3ccccc3OC)NC2=O)cc1` it is “inactive”; for `COc1ccccc1N=C1NC(=O)/C(=C/c2cccc(Cl)c2)S1` it is “inactive”.
`COc1ccccc1N=C1NC(=O)/C(=C/c2ccc(C)cc2)S1`: the “% substrate conversion (lower = inhibition)” value was “inactive”.
